# Active and inactive are the calls of the source. The rule behind the calls is not given here.
# What was measured:
# Mus musculus [1] = assay: Immunostimulatory activity in C57BL/6 mouse assessed as mild increase in serum IFN-gamma production at 10 ug/mL, iv after 10 to 60 hrs post-injection by ELISA; format: functional, organism-based
# Procedure, shortened: (§1)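 C57BL/6 mice, 8–16 wk old, kept specific pathogen-free. Glycolipid stock (1.0 mg/mL in DMSO) diluted to 10 µg/mL in Dulbecco's PBS just before dosing; 200 µL given iv. Retro-orbital heparinized blood taken at 3, 6, 12, 24, 36, 48 and 60 h for plasma. IFN-γ measured by ELISA; IL-4 and IL-12p70 by cytometric bead array. Mean ± SD of 3 mice; experiment repeated three times.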
# Mus musculus [2] = assay: Ratio of KRN700 to compound activity for increase in serum IL4 production in C57BL/6 mouse at 10 ug/mL, iv after 3 to 24 hrs post-injection by cytometric bead array method; format: functional
# Mus musculus [3] = assay: Immunostimulatory activity in C57BL/6 mouse assessed as increase in serum IL-12p70 production at 10 ug/mL, iv after 3 hrs post-injection by cytometric bead array method; format: functional, organism-based; procedure, shortened: as §1
# PBMC = assay: Immunostimulatory activity in human PBMC assessed as increase in IFN-gamma production by ELISA; format: functional, cell-based
# Mus musculus [4] = assay: Immunostimulatory activity in C57BL/6 mouse assessed as increase in serum IFN-gamma production at 10 ug/mL, iv after 24 hrs post-injection by ELISA; format: functional, organism-based; procedure, shortened: as §1
# Mus musculus [5] = assay: Immunostimulatory activity in C57BL/6 mouse assessed as increase in serum IFN-gamma production at 10 ug/mL, iv after 36 hrs post-injection by ELISA; format: functional, organism-based; procedure, shortened: as §1
# Mus musculus [6] = assay: Immunostimulatory activity in C57BL/6 mouse assessed as increase in serum IL-12p70 production at 10 ug/mL, iv after 6 hrs post-injection by cytometric bead array method; format: functional, organism-based; procedure, shortened: as §1
# Mus musculus [7] = assay: Immunostimulatory activity in C57BL/6 mouse assessed as increase in serum IL4 production at 10 ug/mL, iv after 3 to 24 hrs post-injection by cytometric bead array method; format: functional, organism-based; procedure, shortened: as §1
# Mus musculus [8] = assay: Immunostimulatory activity in C57BL/6 mouse assessed as increase in serum IFN-gamma production at 10 ug/mL, iv after 10 to 60 hrs post-injection by ELISA; format: functional, organism-based; procedure, shortened: as §1
# Mus musculus [9] = assay: Immunostimulatory activity in C57BL/6 mouse assessed as increase in serum IL-12p70 production at 10 ug/mL, iv after 3 to 24 hrs post-injection by cytometric bead array method; format: functional, organism-based; procedure, shortened: as §1
smiles,measurement,setting,value
CCCCCCCCCCCCCCCCCCCCCCCCCC(=O)N[C@@H](CO[C@H]1C[C@H](C)[C@H](O)[C@H](O)[C@H]1O)[C@H](O)[C@H](O)CCCCCCCCCCCCCC,Activity,Mus musculus [1],Active
CCCCCCCCCCCCCCCCCCCCCCCCCC(=O)N[C@@H](CO[C@H]1C[C@H](CO)[C@H](O)[C@H](O)[C@H]1O)[C@H](O)[C@H](O)CCCCCCCCCCCCCC,Ratio,Mus musculus [2],0.5
same,Activity,Mus musculus [3],Active
same,Activity,PBMC,Active
same,Activity,Mus musculus [4],Active
same,Activity,Mus musculus [5],Active
same,Activity,Mus musculus [6],Active
CCCCCCCCCCCCCCCCCCCCCCCCCC(=O)N[C@@H](CO[C@H]1C[C@H](OC)[C@H](O)[C@H](O)[C@H]1O)[C@H](O)[C@H](O)CCCCCCCCCCCCCC,Activity,Mus musculus [7],Active
same,Activity,Mus musculus [8],Active
C[C@H]1O[C@H](O)[C@H](O)[C@@H](O)[C@H]1O,Activity,Mus musculus [8],Active
CCCCCCCCCCCCCCCCCCCCCCCCCC(=O)N[C@@H](CO[C@H]1C[C@H](COC)[C@H](O)[C@H](O)[C@H]1O)[C@H](O)[C@H](O)CCCCCCCCCCCCCC,Activity,Mus musculus [1],Active
CCCCCCCCCCCCCCCCCCCCCCCCCC(=O)N[C@@H](CO[C@@H]1[C@H](O)[C@@H](O)[C@@H](O)[C@@H](O)[C@@H]1O)[C@H](O)[C@H](O)CCCCCCCCCCCCCC,Activity,Mus musculus [7],inactive
same,Activity,Mus musculus [9],inactive
same,Activity,Mus musculus [8],inactive
CCCCCCCCCCCCCCCCCCCCCCCCCC(=O)N[C@@H](CO[C@@H]1[C@H](O)[C@@H](O)[C@H](O)[C@@H](O)[C@@H]1O)[C@H](O)[C@H](O)CCCCCCCCCCCCCC,Activity,Mus musculus [7],inactive
same,Activity,Mus musculus [9],inactive
same,Activity,Mus musculus [8],inactive
CCCCCCCCCCCCCCCCCCCCCCCCCC(=O)N[C@@H](CO[C@H]1C[C@H](O)[C@H](O)[C@H](O)[C@H]1O)[C@H](O)[C@H](O)CCCCCCCCCCCCCC,Activity,Mus musculus [7],Active
same,Activity,PBMC,Active
same,Activity,Mus musculus [8],Active

# Reference: ChEMBL document CHEMBL1152522, “RCAI-37, 56, 59, 60, 92, 101, and 102, cyclitol and carbasugar analogs of KRN7000: their synthesis and bioactivity for mouse lymphocytes to produce Th1-biased cytokines” (2009)
